From PMC4338372 (FEBS Open Bio, 2015)
One block for each molecule: values may come before it.

Tests used:
[1] = test system: SH3 domain of DOCK180 (SH3DOCK); test: Pull-down of 6His-ELMO1 constructs on immobilized GST-SH3DOCK; assay type: binding, human; conditions: bacterially expressed 6His-ELMO1; 1 h at 4 °C; anti-polyHistidine western blot
Summary of the method: (§1)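 GST-tagged SH3 domains (Hck residues 77–141; human DOCK180 residues 9–69) and 6His-ELMO1 (wild type 1–727, 532–727 and 532–707) were made in E. coli BL21(DE3) (1 mM IPTG, LB, 3 h, 37 °C). ELMO1 was purified by Ni–NTA and gel filtration, GST fusions on glutathione resin. ELMO1 was incubated with resin-bound SH3 (1 mg/ml) for 1 h at 4 °C in pH 7.5 Hepes buffer. Beads were washed three times, eluted denaturing, and analysed by SDS–PAGE and anti-His immunoblot.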

[2] = molecular target: SH3 domain of Hck (SH3Hck) (Homo sapiens, UniProt P08631); test: Pull-down of 6His-ELMO1 constructs on immobilized GST-SH3Hck; assay type: binding; conditions: bacterially expressed 6His-ELMO1; 1 h at 4 °C; anti-polyHistidine western blot
Summary of the method: as §1

CLIP-SH3Hck = test: FRET of SNAP-ELMO1 constructs and CLIP-SH3Hck in HEK293T cells by flow cytometry; assay type: cell-based; conditions: HEK293T co-transfected with CLIP-SH3Hck; control CLIP-SH3Hck alone
SH3Hck = test: Solid-phase enzyme immunoassay; assay type: binding; conditions: preliminary solid-phase enzyme immunoassay; data not shown

Sequence of SH3 domain of Hck (SH3Hck) (P08631 77-141): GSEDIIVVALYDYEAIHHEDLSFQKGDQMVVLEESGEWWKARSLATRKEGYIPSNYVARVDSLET

B1: ELMO532–707: C-terminal domain of ELMO1 without the polyproline motif (protein)
chain: PILELKEKIQPEILELIKQQRLNRLVEGTCFRKLNARRRQDKFWYCRLSPNHKVLHYGDLEESPQGEVPHDSLQDKLPVADIKAVVTGKDCPHMKEKGALKQNKEVLELAFSILYDSNCQLNFIAPDKHEYCIWTDGLNALLGKDMMSDLTRNDLDTLLSMEIKLRLLDLENIQIP
modifications: left off: 6His (TEV cleavable), end not stated, kept
pull-down by immobilized GST-SH3DOCK [1]: efficiently pulled-down

pull-down by immobilized GST-SH3Hck [2]: specifically pulled-down
dissociation rate of SH3Hck (SH3Hck): ten-micromolar range
B2: ELMO532–727: C-terminal domain of ELMO1 with the polyproline motif (protein)
chain: PILELKEKIQPEILELIKQQRLNRLVEGTCFRKLNARRRQDKFWYCRLSPNHKVLHYGDLEESPQGEVPHDSLQDKLPVADIKAVVTGKDCPHMKEKGALKQNKEVLELAFSILYDSNCQLNFIAPDKHEYCIWTDGLNALLGKDMMSDLTRNDLDTLLSMEIKLRLLDLENIQIPDAPPPIPKEPSNYDFVYDCN
modifications: left off: 6His (TEV cleavable), end not stated, kept
pull-down by immobilized GST-SH3DOCK [1]: efficiently pulled-down
median FRET intensity compared to control cells (CLIP-SH3Hck): significantly higher median FRET intensity compared to control cells

pull-down by immobilized GST-SH3Hck [2]: successfully pulled-down
B3: ELMO1–727: wild type (murine) ELMO1 protein (protein)
chain: MPPPSDIVKVAIEWPGAYPKLMEIDQKKPLSAIIKEVCDGWSLANHEYFALQHADSSNFYITEKNRNEIKNGTILRLTTSPAQNAQQLHERIQSSSMDAKLEALKDLASLSRDVTFAQEFINLDGISLLTQMVESGTERYQKLQKIMKPCFGDMLSFTLTAFVELMDHGIVSWDTFSVAFIKKIASFVNKSAIDISILQRSLAILESMVLNSHDLYQKVAQEITIGQLIPHLQGTDQEIQTYTIAVINALFLKAPDERRQEMANILAQKQLRYIILTHVIRAQRAINNEMAHQLYVLQVLTFNLLEDRMMTKMDPQDQAQRDIIFELRRIAFDAESEPNNSSGSMEKRKSMYTRDYKKLGFINHVNPAMDFTQTPPGMLALDNMLYFAKHHQDAYIRIVLENSSREDKHECPFGRSSIELTKMLCEILKVGELPSETCNDFHPMFFTHDRSFEEFFCICIQLLNKTWKEMRATSEDFNKVMQVVKEQVMRALTTKPSSLDQFKSKLQNLSYTEILKIRQSERMNQEDFQSRPILELKEKIQPEILELIKQQRLNRLVEGTCFRKLNARRRQDKFWYCRLSPNHKVLHYGDLEESPQGEVPHDSLQDKLPVADIKAVVTGKDCPHMKEKGALKQNKEVLELAFSILYDSNCQLNFIAPDKHEYCIWTDGLNALLGKDMMSDLTRNDLDTLLSMEIKLRLLDLENIQIPDAPPPIPKEPSNYDFVYDCN
modifications: left off: 6His (TEV cleavable), end not stated, kept
pull-down by immobilized GST-SH3DOCK [1]: successfully pulled-down
